# Experimental data collected from several papers.
# Compare with care: the assays were run in different laboratories.
# Target: Prostaglandin G/H synthase 2 (PTGS2, Homo sapiens, UniProt P35354)
# Read-out: enzyme activity
# Action: inhibitor
# One construct used (P35354 18-604): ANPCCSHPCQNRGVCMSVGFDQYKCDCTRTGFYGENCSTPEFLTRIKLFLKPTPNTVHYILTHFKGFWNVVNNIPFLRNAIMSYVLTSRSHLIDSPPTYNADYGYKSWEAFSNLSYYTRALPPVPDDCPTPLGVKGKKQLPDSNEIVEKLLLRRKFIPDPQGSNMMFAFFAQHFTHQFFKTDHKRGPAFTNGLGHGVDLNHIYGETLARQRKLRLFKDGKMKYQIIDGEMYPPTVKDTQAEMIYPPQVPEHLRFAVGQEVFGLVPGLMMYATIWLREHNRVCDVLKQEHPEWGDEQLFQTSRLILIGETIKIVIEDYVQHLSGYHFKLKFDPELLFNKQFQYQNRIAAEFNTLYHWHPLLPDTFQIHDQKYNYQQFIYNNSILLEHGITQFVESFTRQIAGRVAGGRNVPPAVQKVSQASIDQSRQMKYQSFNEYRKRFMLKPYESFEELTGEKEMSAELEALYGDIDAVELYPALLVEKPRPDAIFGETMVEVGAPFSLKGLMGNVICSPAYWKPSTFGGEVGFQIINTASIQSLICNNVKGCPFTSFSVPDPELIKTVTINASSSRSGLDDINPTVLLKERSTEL
Structure (SMILES),technique,IC50 [nM]
CC(=O)c1ccc(N=Nc2c(C(=O)O)cc(O)c(O)c2O)cc1,,6110
CC1=NN(c2cccc(Cl)c2)C(=O)/C1=C\c1cn(-c2nc(Cl)nc(N3CCOCC3)n2)c2ccccc12,,100
Cc1cccc2nc(-c3ccc(S(C)(=O)=O)cc3)c(Nc3ccc(Cl)cc3)n12,,80
CC1=NN(c2cccc(Cl)c2)C(=O)/C1=C\c1cn(-c2nc(N3CCCCC3)nc(N3CCCCC3)n2)c2ccccc12,,100
COc1cc([C@H]2OC[C@H]3[C@@H]2CO[C@@H]3c2cc(OC)c(O)c(OC)c2)cc(OC)c1O,absorbance,2490
Cc1cccc2nc(-c3ccc(S(C)(=O)=O)cc3)c(Nc3ccccc3)n12,,70
O=C(O)/C=C/c1ccc(O)cc1,,> 100000
CCn1c(-c2nc3ccc(C(=O)N4CCCC(N)C4)cc3n2C)cc2ccccc21 (centres unmarked),,> 100000
NS(=O)(=O)c1ccc(-c2ncccc2-c2nc3ccccc3s2)cc1,absorbance,690
CC(C)Cc1ccc(-c2nn(-c3ccc(S(C)(=O)=O)cc3)cc2/C=N/N=c2\[nH]c(-c3ccc(Br)cc3)cs2)cc1,,3010
CS(=O)(=O)c1ccc(-c2ncccc2-c2nc3ccccc3s2)cc1,absorbance,860
O=Cc1cn(-c2nc(Cl)nc(N3CCOCC3)n2)c2ccccc12,,10000
COc1ccc(-c2nn(-c3ccc(S(C)(=O)=O)cc3)cc2/C=N/N=c2\[nH]c(-c3ccc(Br)cc3)cs2)cc1,,18600
COc1ccc(Nc2c(-c3ccc(S(C)(=O)=O)cc3)nc3cccc(C)n23)cc1,,90
CS(=O)(=O)c1ccc(-n2cc(/C=N/N=c3\[nH]c(-c4ccc(Br)cc4)cs3)c(-c3ccc(Br)cc3)n2)cc1,,5820
O=C1/C(=C\c2cn(-c3nc(N4CCCC4)nc(N4CCOCC4)n3)c3ccccc23)c2ccccc2N1c1c(Cl)cccc1Cl,,4000
COc1ccc(-c2cc(=O)c3c(O)cc(O[C@@H]4O[C@H](CO)[C@@H](O)[C@H](O)[C@H]4O)cc3o2)cc1O,absorbance,973
Cc1ccc(-c2nc3ccccc3s2)c(-c2ccc(S(C)(=O)=O)cc2)c1,absorbance,230
O=C1Nc2ccccc2/C1=C/c1cn(-c2nc(N3CCCCC3)nc(N3CCOCC3)n2)c2ccccc12,,80
CCOC(=O)c1cc(O)c(O)c(O)c1,,13400
C=C[C@@]1(C)C=C2CC[C@@H]3[C@](C)(CCC[C@@]3(C)C(=O)O)[C@H]2CC1,absorbance,18500
Cc1ccc(Nc2c(-c3ccc(S(C)(=O)=O)cc3)nc3ccccn23)cc1,,100
CC(C)Cc1ccc(-c2nn(-c3ccc(S(C)(=O)=O)cc3)cc2/C=N\N=C2/NC(=O)CS2)cc1,,756
CC(=O)c1cccc(/N=N/c2cc(/C=C/C(=O)O)ccc2O)c1,,> 100000
CS(=O)(=O)c1ccc(-c2nc3ccccn3c2Nc2ccc(Cl)cc2)cc1,,70
CC1=NN(c2cccc(Cl)c2)C(=O)/C1=C\c1cn(-c2nc(N3CCCCC3)nc(N3CCOCC3)n2)c2ccccc12,,50
Cc1ccn2c(Nc3ccc(Cl)cc3)c(-c3ccc(S(C)(=O)=O)cc3)nc2c1,,80
O=Cc1cn(-c2nc(N3CCCCC3)nc(N3CCCCC3)n2)c2ccccc12,,7000
Cc1cccn2c(Nc3ccc(F)cc3)c(-c3ccc(S(C)(=O)=O)cc3)nc12,,70
CS(=O)(=O)c1ccc(-n2cc(C=N/N=c3\[nH]c(-c4ccc(Br)cc4)cs3)c(-c3ccc([N+](=O)[O-])cc3)n2)cc1,,27800
CC1=NN(c2cccc(Cl)c2)C(=O)/C1=C\c1cn(-c2nc(N3CCCC3)nc(N3CCOCC3)n2)c2ccccc12,,1000
Cc1cccn2c(Nc3ccccc3)c(-c3ccc(S(C)(=O)=O)cc3)nc12,,80
